Assay outcomes: PubChem BioAssay, several laboratories
Only some compounds are listed: those with a hit (about 4% of all), similar ones and a draw of the others.
MDM2 E3 inh = blocks human Mdm2 ubiquitin ligase activity. Q00987. cell-based MDM2 ubiquitination luciferase reporter, 2 h; 0 = plate control, 100 = twice control, blank-subtracted. signal enhancement, % at 5 µM. actives 0.11% (n = 210,000);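 active = signal enhancement of 30% or more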;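 also: luminescence tracks abundance of the self-degrading MDM2-luciferase fusion protein; higher signal means inhibition of MDM2 E3 ligase activity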
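system = mammalian cells stably expressing self-ubiquitinating, self-degrading MDM2 E3–luciferase fusion | quantity = 2000 cells per well seeded | incubation = 4 h cell settling then 2 h compound exposure, 37 °C | signal = SteadyLite luminescence, 15 min reagent step | benchmarks = plate control and blank wells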
S1P3 antagonist = S1P3 (human) receptor antagonism; Q99500; CHO S1P3 NFAT-BLA reporter, FRET fluorescence, antagonist mode; inhibition, % at 4.98 µM; actives 0.27% (n = 170,000);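 active = inhibition above the plate cutoff, the mean inhibition of test wells on that plate plus 3 SD, cut at about 28% in these data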;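 also: cells challenged with S1P at its EC80 of 0.8 µM; blue over green emission ratio from cleaved BLA substrate after 4 h stimulation; 0% = S1P-stimulated wells and 100% = unstimulated DMSO-only wells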
Target sequence (Q99500 whole entry, looked up): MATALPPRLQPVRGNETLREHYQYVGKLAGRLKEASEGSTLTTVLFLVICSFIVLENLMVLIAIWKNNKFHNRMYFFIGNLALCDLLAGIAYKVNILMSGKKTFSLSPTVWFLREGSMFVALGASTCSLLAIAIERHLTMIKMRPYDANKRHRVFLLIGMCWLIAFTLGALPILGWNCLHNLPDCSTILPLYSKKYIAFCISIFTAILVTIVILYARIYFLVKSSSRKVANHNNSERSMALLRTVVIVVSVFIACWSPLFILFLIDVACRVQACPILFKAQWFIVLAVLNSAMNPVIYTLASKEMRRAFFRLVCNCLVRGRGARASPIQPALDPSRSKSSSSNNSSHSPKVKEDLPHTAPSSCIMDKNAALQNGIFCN
CHOP inh = inhibitors of CHOP induction in ER stress response. actives 3.8% (n = 220,000). CHO-K1 CHOP-promoter luciferase, tunicamycin-induced, 15-18 h. inhibition, % at 10 µM;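 active = compounds that reduced the stress-induced luciferase reporter signal by more than about 70% of percent inhibition, limit read from the data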;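 also: 0% = tunicamycin plus vehicle and 100% = wells without tunicamycin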
Hsp70 activator = switches on Hsp70 transcription; actives 0.04% (n = 200,000); AID 1203; activation, % at 10 µM; HeLa Hsp70 promoter luciferase reporter, luminescence; scaled: vehicle 0, proteasome-inhibitor control 100%;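 active = activation above the mean across all tested compounds plus 3 SD, cutoff set per campaign, cut at about 5.5% in these data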;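 also: 100% = MG132 at 30 µM as the positive control and 0% = DMSO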
CHOP confirm = confirmation of CHOP induction inhibitors | shares compounds with CHOP inh | CHO-CHOP promoter luciferase reporter, tunicamycin-induced, luminescence | inhibition, % at 10 µM | actives 45% (n = 2,100);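 active = mean of three repeat readings of reporter signal inhibition above a set limit, cut at about 70% in these data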;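 also: 0% = tunicamycin plus vehicle and 100% = wells lacking tunicamycin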
Active calls of the source: *.

For O=C(O)c1ccc(C(=O)C(=O)c2ccccc2)cc1 the results were S1P3 antagonist -10 and CHOP inh 7.
`COc1ccc(-c2nc(-c3ccc(NC(=O)c4ccc(Br)o4)cc3)no2)cc1OC` gave MDM2 E3 inh -5, S1P3 antagonist -25, CHOP inh 103*, Hsp70 activator 0 and CHOP confirm 110*.
For COc1cccc(-n2c(=O)c3cc(OC)c(OC)cc3n(CC(=O)Nc3cc(C)[nH]n3)c2=O)c1 the results were MDM2 E3 inh -13, S1P3 antagonist -9, CHOP inh -2 and Hsp70 activator 0.
COC(=O)c1ccc(-c2sc3nc(N4CCOCC4)c4c(c3c2N)CC(C)(C)OC4)o1 was read as MDM2 E3 inh -13, CHOP inh 102*, Hsp70 activator 0 and CHOP confirm -146.
Screening CC(C)NC(=O)CSc1nnc(-c2ccncc2)n1-c1ccccc1 returned MDM2 E3 inh -10, CHOP inh 17 and Hsp70 activator 0.
Cc1ccc(NC(=O)c2cc(N3C(=O)C=CC3=O)ccc2N2CCOCC2)cc1Cl was read as MDM2 E3 inh -6, S1P3 antagonist -2, CHOP inh 100*, Hsp70 activator 0 and CHOP confirm -19.
`CCn1cnc2cc([N+](=O)[O-])ccc21` gave MDM2 E3 inh -5, S1P3 antagonist -8, CHOP inh 11 and Hsp70 activator 0.
Cc1n[nH]c(C)c1S(=O)(=O)N(CC(=O)N1CCc2ccccc21)c1ccc(C(C)C)cc1 was read as MDM2 E3 inh -3, S1P3 antagonist 10, CHOP inh 96*, Hsp70 activator 0 and CHOP confirm 36.
`O=C(O)C1=C[C@H](c2coc3ccccc3c2=O)C[C@H](OCc2ccc(CO)cc2)O1` gave S1P3 antagonist -8, CHOP inh 6 and Hsp70 activator 0.
CCCc1nc2oc(C(=O)c3ccccc3)c(N)c2c2c1COC(C)(C)C2 was read as MDM2 E3 inh -13, CHOP inh 110*, Hsp70 activator 0 and CHOP confirm 97*.
CCCOC(=O)c1ccc(Oc2c(-c3ccc(OCC)cc3O)n[nH]c2C)cc1 was read as MDM2 E3 inh -11, S1P3 antagonist 1, CHOP inh 113*, Hsp70 activator 0 and CHOP confirm 118*.
Screening O=C(CN1CCSc2ccccc21)NCCCc1ccccc1 returned MDM2 E3 inh 1, S1P3 antagonist 7, CHOP inh 3 and Hsp70 activator 0.
For CN=C1SC(CC(=O)Nc2ccc(F)cc2F)C(=O)N1/N=C/c1ccc(OC(F)F)c(OC)c1 (configuration not stated) the results were MDM2 E3 inh 14, S1P3 antagonist 4, CHOP inh 98*, Hsp70 activator 0 and CHOP confirm 116*.
`CCCCC(=O)Nc1ccc(C(=O)NN2C(=O)c3ccccc3C2=O)cc1` gave MDM2 E3 inh -11, CHOP inh -22 and Hsp70 activator 0.
`Cc1cc(NC(=O)CSc2ccc3nnc(CCNS(=O)(=O)c4ccccc4)n3n2)no1` gave MDM2 E3 inh 3, S1P3 antagonist -27, CHOP inh -14 and Hsp70 activator 0.
`CCCCS/C(N)=N/N=C/c1cc(C)ccc1O` gave MDM2 E3 inh -5, CHOP inh 102*, Hsp70 activator 0 and CHOP confirm -6.
Screening CCN(CC)C(=O)C1=C(C)Nc2ncnn2C1c1cccnc1 (configuration not stated) returned MDM2 E3 inh -8, S1P3 antagonist -11, CHOP inh 3 and Hsp70 activator 0.
`O=C(Cc1ccccc1)N/N=C/c1ccc(S(=O)(=O)O)o1` gave MDM2 E3 inh -2, S1P3 antagonist -2 and CHOP inh -7.
Screening Cc1ccc(-c2nn(-c3ccccc3)cc2CNCc2ccccc2)cc1 returned MDM2 E3 inh -9, S1P3 antagonist -14, CHOP inh 9 and Hsp70 activator 0.
Cc1cccc(/C=C2/S/C(=N/N=C3\CC4CCC3(C)C4(C)C)NC2=O)c1 (configuration not stated) was read as MDM2 E3 inh 9, CHOP inh 105*, Hsp70 activator 0 and CHOP confirm 106*.
For CCc1ccc(N2CSC3=C(C#N)C(c4cccs4)CC(=O)N3C2)cc1 (configuration not stated) the results were MDM2 E3 inh 7, S1P3 antagonist -10, CHOP inh 0 and Hsp70 activator 0.
CC1(C)CCCN(Cc2c(O)ccc3c(=O)c(-c4nc5ccccc5s4)c(N)oc23)C1 was read as MDM2 E3 inh -9, S1P3 antagonist -3, CHOP inh 104* and CHOP confirm 2.
Screening CCn1cc(C(=O)O)c(=O)c2cc(F)c(N3CCN(C(=S)NC(=O)c4ccccc4Cl)CC3)cc21 returned MDM2 E3 inh -13, S1P3 antagonist -7 and CHOP inh -5.
Screening CCOC(=O)N1CCN(S(=O)(=O)c2ccc(C(=O)Nc3nnc(C4CC4)o3)cc2)CC1 returned MDM2 E3 inh -1, S1P3 antagonist 10, CHOP inh 13 and Hsp70 activator 0.
Screening Cc1ccc(-c2cc(-c3ccc(C)o3)nc(N)c2C#N)cc1 returned MDM2 E3 inh 14, S1P3 antagonist -16, CHOP inh 101*, Hsp70 activator 0 and CHOP confirm 10.
`COc1cccc(NC(=O)COC(=O)CC(NC(N)=O)c2ccc(Cl)cc2)c1` (configuration not stated) gave S1P3 antagonist 3 and CHOP inh 8.
`O=C(Cc1cccs1)N/N=C/C(Br)=C/c1ccccc1` gave MDM2 E3 inh -1, CHOP inh 104*, Hsp70 activator 0 and CHOP confirm 66.
COc1ccc(-n2nc(N)c(C(N)=O)n2)cc1 was read as MDM2 E3 inh -16, S1P3 antagonist -8, CHOP inh -4 and Hsp70 activator 0.
`Cc1ccsc1/C=N/NC(=O)Cc1cccn1C` gave MDM2 E3 inh -2, S1P3 antagonist -4, CHOP inh -6 and Hsp70 activator 0.
`C=CCc1cccc(/C=N/NC(=O)CCC(=O)Nc2ccc(C)cc2)c1O` gave MDM2 E3 inh 6, S1P3 antagonist -7, CHOP inh 98*, Hsp70 activator 0 and CHOP confirm 69.
Cc1nc2oc(C(=O)c3ccc(Br)cc3)c(N)c2c2c1COC(C)(C)C2 was read as MDM2 E3 inh -17, CHOP inh 101*, Hsp70 activator 0 and CHOP confirm -62.
Screening CC(C)=CCCC1(C)C=Cc2c(c(C)cc3c2[nH]c2cc(O)ccc23)O1 (configuration not stated) returned MDM2 E3 inh -24, CHOP inh 104* and CHOP confirm 119*.
